Laboratory results from ChEMBL document CHEMBL4251751 (J Med Chem, 2018).
≈ marks a conversion by molar mass, not a printed value. Calls of active or inactive are those of the source. The rule behind the calls is not given here.

Assays:
[1] = target: T1, Peroxisome proliferator-activated receptor gamma (Homo sapiens, UniProt P37231); assay: Partial agonist activity at human PPARgamma LBD expressed HEK293T cells after 12 to 14 hrs by dual-glo luciferase reporter gene assay
T1 sequence (P37231 whole entry): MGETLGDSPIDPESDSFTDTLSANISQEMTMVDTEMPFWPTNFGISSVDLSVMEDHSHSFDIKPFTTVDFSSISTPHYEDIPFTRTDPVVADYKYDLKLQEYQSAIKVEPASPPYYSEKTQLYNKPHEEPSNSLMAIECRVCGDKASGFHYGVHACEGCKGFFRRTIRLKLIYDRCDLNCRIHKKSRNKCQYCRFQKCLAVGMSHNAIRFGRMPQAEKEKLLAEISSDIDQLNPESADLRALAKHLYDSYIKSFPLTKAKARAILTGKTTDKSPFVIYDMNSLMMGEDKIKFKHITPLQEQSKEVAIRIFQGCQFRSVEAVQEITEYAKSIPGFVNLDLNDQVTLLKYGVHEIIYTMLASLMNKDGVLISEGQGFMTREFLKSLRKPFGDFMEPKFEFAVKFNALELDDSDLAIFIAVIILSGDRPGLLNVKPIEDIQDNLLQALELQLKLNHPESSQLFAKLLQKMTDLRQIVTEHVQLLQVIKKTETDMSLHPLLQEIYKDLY

[2] = target: T2, Bifunctional epoxide hydrolase 2 (Homo sapiens, UniProt P34913); assay: Inhibition of recombinant human sEH using PHOME as substrate preincubated for 30 mins followed by substrate addition and measured after 30 mins by spectrofluorimetry
T2 sequence (P34913 whole entry): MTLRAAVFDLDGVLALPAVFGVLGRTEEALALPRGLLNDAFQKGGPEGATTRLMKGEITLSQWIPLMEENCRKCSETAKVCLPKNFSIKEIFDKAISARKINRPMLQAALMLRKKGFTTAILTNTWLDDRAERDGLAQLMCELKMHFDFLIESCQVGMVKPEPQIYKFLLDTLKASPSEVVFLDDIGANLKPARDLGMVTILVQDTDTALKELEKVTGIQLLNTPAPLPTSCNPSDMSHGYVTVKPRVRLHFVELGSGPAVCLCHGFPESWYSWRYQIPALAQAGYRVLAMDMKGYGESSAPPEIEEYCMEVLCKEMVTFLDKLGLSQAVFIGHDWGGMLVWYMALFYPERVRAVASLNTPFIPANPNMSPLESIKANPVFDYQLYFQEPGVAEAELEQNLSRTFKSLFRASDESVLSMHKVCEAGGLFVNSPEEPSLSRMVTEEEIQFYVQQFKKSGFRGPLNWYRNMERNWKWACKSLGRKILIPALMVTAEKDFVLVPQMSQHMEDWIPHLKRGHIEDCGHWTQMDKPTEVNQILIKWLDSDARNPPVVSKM

[3] = target: T3, Cysteinyl leukotriene receptor 1 (Homo sapiens, UniProt Q9Y271); assay: Antagonist potency at human CysLT1R expressed in African green monkey COS7 cells assessed as inhibition of LTD4-induced Ca2+ levels after 60 mins by fura-2/AM-fluorescence based spectrofluorimetry; assay type: functional, cell-based; conditions: read-out: pA2 (converted)
T3 sequence (Q9Y271 whole entry): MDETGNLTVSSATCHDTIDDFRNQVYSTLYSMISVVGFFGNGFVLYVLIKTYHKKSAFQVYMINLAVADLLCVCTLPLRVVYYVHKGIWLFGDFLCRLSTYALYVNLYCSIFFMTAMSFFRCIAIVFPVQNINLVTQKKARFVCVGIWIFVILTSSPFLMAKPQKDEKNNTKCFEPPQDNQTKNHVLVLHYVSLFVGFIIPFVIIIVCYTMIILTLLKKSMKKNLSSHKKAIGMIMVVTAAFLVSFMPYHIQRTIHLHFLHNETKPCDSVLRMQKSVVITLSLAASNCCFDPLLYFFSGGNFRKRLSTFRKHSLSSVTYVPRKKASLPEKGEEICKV

[4] = target: T4, Nuclear receptor subfamily 1 group I member 2 (Homo sapiens, UniProt O75469); assay: Agonist activity at human PXR LBD expressed HEK293T cells at 10 uM after 12 to 14 hrs by dual-glo luciferase reporter gene assay; assay type: ADME
T4 sequence (O75469 whole entry): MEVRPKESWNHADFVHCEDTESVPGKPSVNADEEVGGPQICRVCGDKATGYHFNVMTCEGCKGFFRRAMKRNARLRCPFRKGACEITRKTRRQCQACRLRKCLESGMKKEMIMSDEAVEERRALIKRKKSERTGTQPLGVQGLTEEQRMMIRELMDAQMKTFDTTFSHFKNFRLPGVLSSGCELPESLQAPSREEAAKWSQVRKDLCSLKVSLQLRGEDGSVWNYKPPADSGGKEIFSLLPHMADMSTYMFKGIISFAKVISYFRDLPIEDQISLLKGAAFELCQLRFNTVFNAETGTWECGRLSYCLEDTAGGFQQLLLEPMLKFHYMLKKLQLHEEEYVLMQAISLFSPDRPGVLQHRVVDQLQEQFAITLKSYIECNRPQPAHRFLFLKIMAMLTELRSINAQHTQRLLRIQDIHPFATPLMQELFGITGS

[5] = target: T5, Nuclear receptor subfamily 1 group I member 3 (Homo sapiens, UniProt Q14994); assay: Agonist activity at human CAR LBD expressed HEK293T cells at 10 uM after 12 to 14 hrs by dual-glo luciferase reporter gene assay; assay type: ADME
T5 sequence (Q14994 whole entry): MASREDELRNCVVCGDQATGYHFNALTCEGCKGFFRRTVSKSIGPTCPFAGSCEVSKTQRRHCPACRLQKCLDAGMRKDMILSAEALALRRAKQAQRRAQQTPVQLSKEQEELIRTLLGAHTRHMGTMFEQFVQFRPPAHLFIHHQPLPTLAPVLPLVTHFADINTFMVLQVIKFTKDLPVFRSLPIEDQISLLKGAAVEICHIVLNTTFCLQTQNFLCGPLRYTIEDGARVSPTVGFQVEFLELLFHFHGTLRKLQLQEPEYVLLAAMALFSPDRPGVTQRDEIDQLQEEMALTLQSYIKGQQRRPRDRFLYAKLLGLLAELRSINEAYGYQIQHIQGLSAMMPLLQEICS

[6] = Aqueous solubility of the compound at 5 mg after 24 hrs by HPLC analysis; assay type: physicochemical; conditions: water
[7] = Lipophilicity, log D of the compound at 30 uM at pH 7.4 by HPLC method; assay type: physicochemical; conditions: buffer
[8] = Metabolic stability in Sprague-Dawley rat liver microsomes assessed as compound remaining at 10 uM in presence of NADPH regenerating system after 4 hrs by HPLC analysis; assay type: ADME, microsome; conditions: read-out: Stability
Mus musculus [9] = assay: Anti-inflammatory activity in zymosan-induced paw edema C57BL/6N mouse model assessed as reduction in paw edema at 10 mg/kg, po via gavage pretreated for 30 mins followed by zymosan injection and measured after 8 hrs post zymosan injection by plethysmometry; assay type: functional, organism-based
Method in brief: (§1)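 Zymosan was injected intraplantar into one hindpaw of C57BL/6N mice. Test compound or vehicle was given orally at 10 mg/kg 30 min beforehand. Paw edema was measured by plethysmometry at 8 h and 24 h after zymosan, with the contralateral hindpaw as a control.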

Mus musculus [10] = assay: Anti-inflammatory activity in zymosan-induced paw edema C57BL/6N mouse model assessed as reduction in paw edema at 10 mg/kg, po via gavage pretreated for 30 mins followed by zymosan injection and measured after 24 hrs post zymosan injection by plethysmometry; assay type: functional, organism-based; method in brief: as §1
[11] = target: T6, Peroxisome proliferator-activated receptor gamma (Mus musculus, UniProt P37238); assay: Agonist activity at PPARgamma in mouse 3T3-L1 cells assessed as increase in CD36 mRNA expression at 1 uM after 15 days by quantitative real-time PCR method; assay type: cell-based; conditions: 3t3-l1, 360 h
T6 sequence (P37238 whole entry): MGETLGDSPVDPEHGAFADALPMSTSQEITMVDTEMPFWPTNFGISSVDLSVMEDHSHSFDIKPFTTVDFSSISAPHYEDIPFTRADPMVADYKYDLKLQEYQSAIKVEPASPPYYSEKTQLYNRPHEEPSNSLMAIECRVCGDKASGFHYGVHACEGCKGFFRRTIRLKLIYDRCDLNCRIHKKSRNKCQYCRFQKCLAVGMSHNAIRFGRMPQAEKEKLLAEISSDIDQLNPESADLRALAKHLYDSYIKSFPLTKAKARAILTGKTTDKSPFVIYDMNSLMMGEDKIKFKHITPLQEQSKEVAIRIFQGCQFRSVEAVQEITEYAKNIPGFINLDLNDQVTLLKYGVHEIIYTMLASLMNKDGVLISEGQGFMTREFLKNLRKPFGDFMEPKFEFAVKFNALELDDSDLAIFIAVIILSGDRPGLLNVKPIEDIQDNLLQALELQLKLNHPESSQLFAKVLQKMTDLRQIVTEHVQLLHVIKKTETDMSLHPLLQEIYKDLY

[12] = target: T6, Peroxisome proliferator-activated receptor gamma; assay: Agonist activity at PPARgamma in mouse 3T3-L1 cells assessed as induction of adipocyte differentiation at 1 uM after 15 days by Oil Red O staining-based assay; assay type: cell-based; conditions: 3t3-l1, 360 h
[13] = target: T7, Peroxisome proliferator-activated receptor gamma (Mus musculus) (UniProt P37238); assay: Agonist activity at PPARgamma in mouse 3T3-L1 cells assessed as increase in CPT1A mRNA expression at 1 uM after 15 days by quantitative real-time PCR method; assay type: cell-based
T7 sequence (whole entry): T6 sequence (P37238 whole entry)

HepG2 = assay: Cytotoxicity against human HepG2 cells at 1 to 100 uM after 48 hrs by WST assay; assay type: cell-based; conditions: hepg2, 48 h
[14] = target: T6, Peroxisome proliferator-activated receptor gamma; assay: Agonist activity at PPARgamma in mouse 3T3-L1 cells assessed as induction of adipocyte differentiation at 0.3 to 3 uM after 15 days by Oil Red O staining-based assay; assay type: cell-based; conditions: 3t3-l1, 360 h
[15] = Elimination half life in C57BL/6JRj mouse at 10 mg/kg, po by LC-MS/MS analysis; assay type: ADME, organism-based; conditions: in vivo, read-out: beta t1/2 (converted)
Method in brief: (§2)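 Four healthy wild-type male C57Bl6/J mice received a single oral dose of 10 mg/kg. Plasma concentrations were followed over time to give uptake, bioavailability and terminal half-life. Results are mean±SEM, n=4.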

Mus musculus [16] = assay: Activation of PPARgamma in C57BL/6JRj mouse assessed as up-regulation of CD36 expression at 10 mg/kg, po administered as single dose measured at 8 hrs post dose relative to untreated control; assay type: functional, organism-based
Method in brief: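 Healthy wild-type male C57BL6/J mice were dosed orally at 10 mg/kg or with vehicle. Hepatic transcription of the PPARγ target gene CD36 was assessed in liver against vehicle-treated animals. Mean±SEM, n(vehicle)=2, n(treated)=4.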

Mus musculus [17] = assay: Drug uptake in C57BL/6JRj mouse at 10 mg/kg, po by LC-MS/MS analysis; assay type: ADME, organism-based; conditions: in vivo; method in brief: as §2
Mus musculus [18] = assay: Time at which plasma concentration stays above in-vitro EC50 for partial agonist activity at PPARgamma in C57BL/6JRj mouse at 10 mg/kg, po by LC-MS/MS analysis; assay type: organism-based; conditions: in vivo; method in brief: as §2
Mus musculus [19] = assay: Time at which plasma concentration stays above in-vitro IC50 for sEH in C57BL/6JRj mouse at 10 mg/kg, po by LC-MS/MS analysis; assay type: ADME, organism-based; conditions: in vivo; method in brief: as §2
Mus musculus [20] = assay: Time at which plasma concentration stays above in-vitro pA2 for CysLT1 in C57BL/6JRj mouse at 10 mg/kg, po by LC-MS/MS analysis; assay type: ADME, organism-based; conditions: in vivo; method in brief: as §2

| Compound | EC50 [1] [nM] | IC50 [2] [nM] | Kb [3] [nM] | further results |
| --- | --- | --- | --- | --- |
| COc1cc(C(=O)NS(=O)(=O)c2cc(Cl)cc(Cl)c2)ccc1Cc1cn(C)c2ccc(NC(=O)NC3CCCCC3)cc12 | 740 | 550 | 6.31 |  |
| COc1cc(C(=O)NS(=O)(=O)c2cccc(Cl)c2)ccc1Cc1cn(C)c2ccc(NC(=O)NC3CCCCC3)cc12 | 370 | 680 | 1.26 |  |
| COc1cc(C(=O)NS(=O)(=O)c2ccccc2)ccc1Cc1cn(C)c2ccc(NC(=O)OC3CCCC3)cc12 | 230 | 2500 | 0.0794 |  |
| COc1cc(C(=O)NS(=O)(=O)c2ccccc2C)ccc1Cc1cn(C)c2ccc(NC(=O)OC3CCCC3)cc12 [ZAFIRLUKAST] | 2440 | 2000 |  | Activity [4]: Active; Activity [5]: Active; solubility at 24 h [6]: 0.14 µg/mL (≈ 0.243 µM); logD at 30 µM [7]: 2.47; remaining at 4 h, 10 µM [8]: 73%; Activity (Mus musculus [9]): inactive; Activity (Mus musculus [10]): inactive |
| CN(CCOc1ccc(CC2SC(=O)NC2=O)cc1)c1ccccn1 (stereo not drawn) [ROSIGLITAZONE] |  |  |  | Activity [11]: Active; Activity [12]: Active; Activity [13]: Active |
| COc1cc(C(=O)NS(=O)(=O)c2cccc(F)c2)ccc1Cc1cn(C)c2ccc(NC(=O)NC3CCCCC3)cc12 | 200 | 410 | 12.6 |  |
| COc1cc(C(=O)NS(=O)(=O)c2ccccc2C)ccc1Cc1cn(C)c2ccc(NC(=O)NC3CCCC3)cc12 | 2490 | 590 | 0.794 |  |
| COc1cc(C(=O)NS(=O)(=O)c2cccc(C(F)(F)F)c2)ccc1Cc1cn(C)c2ccc(NC(=O)NC3CCCCC3)cc12 | 350 | 1490 | 5.01 |  |
| COc1cc(C(=O)NS(=O)(=O)c2ccccc2C)ccc1Cc1cn(C)c2ccc(NC(=O)NC3CCCCC3)cc12 | 670 | 150 | 25.1 |  |
| COc1cc(C(=O)NS(=O)(=O)c2ccccc2)ccc1Cc1cn(C)c2ccc(NC(=O)NC3CCCCC3)cc12 |  |  | 2 | Activity [5]: Not Active; solubility at 24 h [6]: 2.1 µg/mL (≈ 3.65 µM); logD at 30 µM [7]: 1.7; remaining at 4 h, 10 µM [8]: 65%; Activity (HepG2): Non-Toxic; Activity [14]: Not Active; Activity [11]: Not Active; half-life [15]: 1.9 h; Activity (Mus musculus [16]): Active; Activity (Mus musculus [9]): inactive; Activity (Mus musculus [10]): Active; Drug uptake (Mus musculus [17]): Active; Activity [13]: inactive; Time (Mus musculus [18]): 4 h; Time (Mus musculus [19]): 8 h; Time (Mus musculus [20]): 8 h |
| COc1cc(C(=O)NS(=O)(=O)c2cccc(Cl)c2)ccc1Cc1cn(C)c2ccc(NC(=O)OC3CCCC3)cc12 | 140 | 7000 | 0.1 |  |
